This is an account of results in ChEMBL document CHEMBL3525900, “Pharmacokinetics, distribution, and metabolism of [14C]sunitinib in rats, monkeys, and humans” (Drug Metab Dispos, 2012).

Holding throughout (details): in vivo
Data set [1] in a line: Drug excretion in urine of male cynomolgus monkey treated with [14C]sunitinib at 6 mg/kg, po administered as single dose by liquid scintillation counting. It counts as ADME, organism-based, Macaca fascicularis. Set-up: dose 6 mg/kg, dosed compound name [14C]Sunitinib, route oral. In a few lines: (§1)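 Cynomolgus monkeys given one oral gavage dose of [14C]sunitinib L-malate, 6 mg/kg (37 µCi/kg). Urine collected at 0-4, 4-8 and 8-24 h, feces at 0-8 and 8-24 h, then both daily to 14 days; samples stored at -80 °C. Duplicate urine aliquots counted by liquid scintillation; homogenized feces combusted before counting.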

Data set [2] can be described thus: Drug excretion in urine of human treated with [14C]sunitinib at 50 mg, po administered as single dose by liquid scintillation counting.
Data set [3] can be described thus: Drug excretion in urine of female Sprague-Dawley rat treated with [14C]sunitinib at 15 mg/kg, po administered as single dose by liquid scintillation counting. It counts as ADME, organism-based. Set-up: dose 15 mg/kg, dosed compound name [14C]Sunitinib, route oral. In outline:
(§2)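 Female and male rats given one oral gavage dose, 15 mg/kg free base equivalents (50 µCi/kg). Urine and feces collected on dry ice, protected from light, over 0-4, 4-8 and 8-24 h, then daily to 72 h. Urine aliquots counted by liquid scintillation; homogenized feces combusted in oxygen before counting. Counts 5 min, external quench correction.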

A short description of data set [4]: Drug excretion in feces of male cynomolgus monkey treated with [14C]sunitinib at 6 mg/kg, po administered as single dose by liquid scintillation counting. It counts as ADME, organism-based, Macaca fascicularis. Details: dose 6 mg/kg, dosed compound name [14C]Sunitinib, route oral. In outline:
as §1

A short description of data set [5]: Drug excretion in urine of female Sprague-Dawley rat treated with [14C]sunitinib at 5 mg/kg, iv administered as single dose by liquid scintillation counting. Set-up: dose 5 mg/kg, dosed compound name [14C]Sunitinib, route intravenous. It counts as ADME, organism-based. In outline: (§3)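 Five female rats given a single tail-vein bolus of [14C]sunitinib L-malate, 5 mg/kg free base equivalents (50 µCi/kg). Urine and feces collected over 0-72 h into dry-ice cooled containers. Urine counted directly by liquid scintillation; feces homogenized and combusted in oxygen before counting. Expired air also monitored.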

The nature of data set [6]: Drug excretion in urine of male Sprague-Dawley rat treated with [14C]sunitinib at 15 mg/kg, po administered as single dose by liquid scintillation counting. It counts as ADME, organism-based. Set-up: dose 15 mg/kg, dosed compound name [14C]Sunitinib, route oral. In outline:
as §2

The nature of data set [7]: Drug excretion in feces of female cynomolgus monkey treated with [14C]sunitinib at 6 mg/kg, po administered as single dose by liquid scintillation counting. It counts as ADME, organism-based, Macaca fascicularis. Details: dose 6 mg/kg, dosed compound name [14C]Sunitinib, route oral. In a few lines:
as §1

The nature of data set [8]: Drug excretion in urine of female cynomolgus monkey treated with [14C]sunitinib at 6 mg/kg, po administered as single dose by liquid scintillation counting. It counts as ADME, organism-based, Macaca fascicularis. Set-up: dose 6 mg/kg, dosed compound name [14C]Sunitinib, route oral. In outline: as §1
Data set [9] in a line: Drug excretion in feces of human treated with [14C]sunitinib at 50 mg, po administered as single dose by liquid scintillation counting.
Data set [10] can be described thus: Drug excretion in feces of male Sprague-Dawley rat treated with [14C]sunitinib at 15 mg/kg, po administered as single dose by liquid scintillation counting. It counts as ADME, organism-based. Details: dose 15 mg/kg, dosed compound name [14C]Sunitinib, route oral. In a few lines: as §2
Data set [11] is described as follows: Drug excretion in feces of female Sprague-Dawley rat treated with [14C]sunitinib at 5 mg/kg, iv administered as single dose by liquid scintillation counting. It counts as ADME, organism-based. Set-up: dose 5 mg/kg, dosed compound name [14C]Sunitinib, route intravenous. In a few lines: as §3
Data set [12] in a line: Drug excretion in feces of female Sprague-Dawley rat treated with [14C]sunitinib at 15 mg/kg, po administered as single dose by liquid scintillation counting. It counts as ADME, organism-based. Details: dose 15 mg/kg, dosed compound name [14C]Sunitinib, route oral. In outline: as §2

As for `CC[N+]([O-])(CC)CCNC(=O)c1c(C)[nH]c(/C=C2\C(=O)Nc3ccc(F)cc32)c1C`, the Compound recovery in data set [1] is recorded as < 0.1%; in [2], “metabolite_not_detected”; in data set [3], 1.5%; in data set [4], 3.2%; in [5], 0.7%; in data set [6], 0.3%. Besides, the values for the Compound recovery in data set [7] and in [8] were 2.6% and 0.2%, respectively.

Take `Cc1[nH]c(/C=C2\C(=O)Nc3ccc(F)cc32)c(C)c1C(=O)NCC(=O)O`: the Compound recovery result is on record as “metabolite_not_detected” in data set [9], 6.3% in data set [4] and 6.2% in data set [7].

Regarding `CCN(CC)CCNC(=O)c1c(C)[nH]c(/C=C2\C(=O)Nc3ccc(O)cc32)c1C`, the Compound recovery is given as 4.3% in data set [10]; 6.3% in data set [4]; 6.1% in data set [11]; 3.5% in [12]; 5.9% in [7].

As to `CCNCCNC(=O)c1c(C)[nH]c(C=C2C(=O)Nc3ccc(F)cc32)c1C` (mixture of isomers), the results for the Compound recovery in [4] and in [7] were 30.7% and 29.3%, respectively.
